According to ChEMBL document CHEMBL3525985, “Regiospecificity and stereospecificity of human UDP-glucuronosyltransferases in the glucuronidation of estriol, 16-epiestriol, 17-epiestriol, and 13-epiestradiol” (Drug Metab Dispos, 2013):

What was measured:
Type in all cases: ADME
Liver microsome = test: Drug metabolism in human liver microsomes assessed as 17-epiestriol-16-glucuronide formation after 15 to 60 mins by Michaelis-Menten equation analysis in presence of UDPGA
Procedure, shortened: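 Pooled human liver microsomes (30 donors), 0.5 or 10 µg, with alamethicin at 5% of total protein. Incubated with 50 mM phosphate pH 7.4, 10 mM MgCl₂, 5 mM UDPGA and 10% DMSO for 15–60 min at 37°C. Each glucuronide regioisomer quantified by HPLC, in triplicate, with substrate consumption at or below 10%.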

[1] = molecular target: T1, UDP-glucuronosyltransferase 1A10 (Homo sapiens, UniProt Q9HAW8); test: Drug metabolism assessed as recombinant human C-terminal His-tagged UGT1A10-mediated 16-epiestriol-3-glucuronide formation after 15 to 60 mins by Michaelis-Menten equation analysis in presence of UDPGA; settings: recombinant enzyme
T1 sequence (Q9HAW8 whole entry): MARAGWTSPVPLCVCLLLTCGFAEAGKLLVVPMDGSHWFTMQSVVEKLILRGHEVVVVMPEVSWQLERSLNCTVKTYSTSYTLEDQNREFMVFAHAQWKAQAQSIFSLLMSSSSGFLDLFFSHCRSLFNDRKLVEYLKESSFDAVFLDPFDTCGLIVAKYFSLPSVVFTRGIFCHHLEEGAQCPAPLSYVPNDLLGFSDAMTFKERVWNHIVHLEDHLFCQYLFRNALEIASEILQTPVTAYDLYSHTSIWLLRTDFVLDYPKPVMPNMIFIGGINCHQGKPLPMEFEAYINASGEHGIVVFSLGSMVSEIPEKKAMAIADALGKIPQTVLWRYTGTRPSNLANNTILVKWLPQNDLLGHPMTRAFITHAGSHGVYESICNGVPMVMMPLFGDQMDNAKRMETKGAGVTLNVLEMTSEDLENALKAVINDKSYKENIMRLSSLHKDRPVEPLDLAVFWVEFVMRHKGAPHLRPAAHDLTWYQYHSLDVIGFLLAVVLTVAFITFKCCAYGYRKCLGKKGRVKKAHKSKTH
Procedure, shortened: (§1)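 For kinetics, the aglycone ranged from 0.2 to 300 μM in DMSO (10% final) with 5 mM UDPGA, 10 mM MgCl₂ and 50 mM phosphate pH 7.4. Enzyme was UGT-enriched insect cell membranes. Incubation was 15–60 min at 37°C, in triplicate, keeping substrate consumption ≤10%. Products were measured by HPLC and fitted to Michaelis-Menten. Rates were normalized to expression level.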

[2] = molecular target: T2, UDP-glucuronosyltransferase 2B15 (Homo sapiens, UniProt P54855); test: Drug metabolism assessed as recombinant human C-terminal […]-mediated estradiol-3-glucuronide/estradiol-17-glucuronide formation at 200 uM after 15 to 60 mins by HPLC analysis in presence of UDPGA; settings: recombinant enzyme
T2 sequence (P54855 whole entry): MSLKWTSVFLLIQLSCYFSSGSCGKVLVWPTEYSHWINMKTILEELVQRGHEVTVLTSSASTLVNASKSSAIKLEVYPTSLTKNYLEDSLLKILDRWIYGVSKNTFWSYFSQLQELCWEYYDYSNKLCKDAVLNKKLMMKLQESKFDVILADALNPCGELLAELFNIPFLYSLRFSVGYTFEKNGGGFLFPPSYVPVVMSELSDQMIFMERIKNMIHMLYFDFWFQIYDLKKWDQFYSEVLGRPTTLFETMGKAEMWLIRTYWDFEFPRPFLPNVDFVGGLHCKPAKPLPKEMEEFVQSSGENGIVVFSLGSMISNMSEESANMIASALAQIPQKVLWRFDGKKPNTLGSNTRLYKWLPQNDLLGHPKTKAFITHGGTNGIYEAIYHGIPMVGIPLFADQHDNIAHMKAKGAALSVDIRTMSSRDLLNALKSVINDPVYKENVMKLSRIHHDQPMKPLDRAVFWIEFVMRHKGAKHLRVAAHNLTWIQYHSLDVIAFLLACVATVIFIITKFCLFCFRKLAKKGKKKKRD

[3] = molecular target: T3, UDP-glucuronosyltransferase 2B7 (Homo sapiens, UniProt P16662); test: Drug metabolism assessed as recombinant human C-terminal His-tagged UGT2B7-mediated estradiol-17-glucuronide formation at 200 uM after 15 to 60 mins by HPLC analysis in presence of UDPGA; settings: recombinant enzyme
T3 sequence (P16662 whole entry): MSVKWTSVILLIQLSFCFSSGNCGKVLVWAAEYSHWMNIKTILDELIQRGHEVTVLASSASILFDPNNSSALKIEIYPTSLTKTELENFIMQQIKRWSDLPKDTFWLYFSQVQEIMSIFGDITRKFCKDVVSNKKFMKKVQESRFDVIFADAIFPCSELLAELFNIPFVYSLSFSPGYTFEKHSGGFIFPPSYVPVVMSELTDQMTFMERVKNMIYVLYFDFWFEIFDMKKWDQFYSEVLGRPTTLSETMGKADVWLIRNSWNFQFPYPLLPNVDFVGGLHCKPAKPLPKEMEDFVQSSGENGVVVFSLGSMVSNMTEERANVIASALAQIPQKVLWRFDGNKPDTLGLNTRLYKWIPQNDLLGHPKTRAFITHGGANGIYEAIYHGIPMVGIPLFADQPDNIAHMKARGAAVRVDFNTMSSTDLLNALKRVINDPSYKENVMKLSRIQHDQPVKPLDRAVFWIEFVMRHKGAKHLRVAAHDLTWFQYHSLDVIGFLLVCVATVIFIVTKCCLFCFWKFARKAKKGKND
Procedure, shortened: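 Membranes (5 or 50 µg) from insect cells expressing His-tagged UGT2B7, with 200 µM aglycone in 50 mM phosphate pH 7.4, 10 mM MgCl₂, 5 mM UDPGA and 10% DMSO (final), 15–60 min at 37°C. Stopped with perchloric acid on ice, supernatant run on HPLC. Done in triplicate with no-UDPGA controls; rates normalized to relative UGT expression.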

[4] = molecular target: T1, UDP-glucuronosyltransferase 1A10; test: Drug metabolism assessed as recombinant human C-terminal His-tagged UGT1A10-mediated estriol-3-glucuronide formation after 15 to 60 mins by Michaelis-Menten equation analysis in presence of UDPGA; settings: recombinant enzyme; procedure, shortened: as §1

## C[C@]12CC[C@@H]3c4ccc(O)cc4CC[C@H]3[C@@H]1C[C@@H](O)[C@H]2O
Liver microsome
  Km: 7.8 µM
  Vmax: 128 pmol/min/mg

## C[C@]12CC[C@@H]3c4ccc(O)cc4CC[C@H]3[C@@H]1C[C@H](O)[C@@H]2O [EPIESTRIOL]
[1]
  Drug metabolism: 3500 pmol/min/mg

## C[C@]12CC[C@@H]3c4ccc(O)cc4CC[C@H]3[C@@H]1CC[C@@H]2O [ESTRADIOL]
[2]
  Drug metabolism: metabolite_detected
[3]
  Drug metabolism: metabolite_detected

## C[C@]12CC[C@@H]3c4ccc(O)cc4CC[C@H]3[C@@H]1C[C@@H](O)[C@@H]2O [ESTRIOL]
[4]
  Drug metabolism: 840 pmol/min/mg
